Measured values as given in the EternaBench riboswitch data.

Tested on: MS2 coat protein
Assay: apparent Kd, MS2 coat protein; higher = weaker binding; RNA-MaP array; FMN 200 µM where present
In short: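 The titrant was SNAP-549-labelled MS2 coat protein, run from 0.7 or 1.5 nM in doubling steps to 3 µM. It was applied to designs transcribed by stalled E. coli RNA polymerase on Illumina sequencing-chip clusters, without ligand first and then with constant ligand, in 100 mM Tris-HCl pH 7.5, 80 mM KCl, 4 mM MgCl2, BSA, DTT, yeast tRNA and Tween-20. The apparent Kd is the median of filtered per-cluster binding-curve fits, with green signal normalised to red-channel RNA signal and control-cluster median Fmax.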

[1] = designed as: OFF switch for flavin mononucleotide, no ligand
[2] = ligand present: flavin mononucleotide, designed as: OFF switch for flavin mononucleotide
[3] = designed as: ON switch for flavin mononucleotide, no ligand
[4] = ligand present: flavin mononucleotide, designed as: ON switch for flavin mononucleotide

“GUCAGCUCGUGAGGAUAUACAACAAUGCUUCGGCAGUGUAUUAAGAUCACAUGAGGAUCACCCAUGUAGAAGGCACGAGCUGAU” was tested, and the “apparent Kd” value [1] was 7.66 nM and the “apparent Kd” value [2] was 73.7 nM.

“UCAGGCUUCGAGAAGGACAUGAGGAUCACCCAUGUGCGUGUGAAGCAGCCGUGAGGCUGCAUCAUGUAGGAUAUCGGAGUCUGU” was tested, and the “apparent Kd” value [1] was 92.3 nM and the “apparent Kd” value [2] was 554 nM.

For “CUUUUGUGAGGAUAUUAGUAGUAAAUAAAUAAAAUUACUACUGAGAAGGUACAUGAGGAUCACCCAUGUUCCUC”, the “apparent Kd” value [1] was 14.8 nM and the “apparent Kd” value [2] was 19.3 nM.

For “UGUUGUAUUACAGGAUAUCUAUUGUUUUUAUAUAGAGAAGGGUAUUCACAUGAGGAUCACCCAUGUAUAUACGAGGAAGUUGUG”, the “apparent Kd” value [3] was 41.1 nM and the “apparent Kd” value [4] was 45.8 nM.

“GAUAGGACAGAGAAGGACGUAGCUAGAGAUACUAGCAUAAAGUCCUCAACAUGAGGAUCACCCAUGUAGGAUAUCUGUCCUAUC” was tested, and the “apparent Kd” value [1] was 6.39 nM and the “apparent Kd” value [2] was 7.13 nM.

“UUUUUACAUGAGGAUCACCCAUGUCAGGAUAUCGUUAUAUUUUAUUAUUUUAUUUUUUCGAGAAGGGACUAUUA” was tested, and the “apparent Kd” value [1] was 90.3 nM and the “apparent Kd” value [2] was 58.6 nM.

“AGAUCGAUUGUGAGGAUAUUGACCGGACGACCCAUCGAGAAGGCACAUGAGGAUCACCCAUGUGAGUCGGUUUA” was tested, and the “apparent Kd” value [1] was 14.9 nM and the “apparent Kd” value [2] was 18.2 nM.

“AAGCGCUGUCAAGGAUAUCCGAAAAGAGAAUAAGGAGAAGGUGACAUGAGGAUCACCCAUGUGCACUGGGUGGACGCGCGCUCC” was tested, and the “apparent Kd” value [1] was 549 nM and the “apparent Kd” value [2] was 196 nM.

“UGGUACAUGGGAGGAUAUCAUGUGAGAACAUGAGGAUCACCCAUGUCGAUGGAGACAUCGGAGAUUGAGAAGGCCCAUGUACCU” was tested, and the “apparent Kd” value [3] was 1210 nM and the “apparent Kd” value [4] was 63.8 nM.

In the case of “UUUUUGUCAGGAUAUCGUUAAUUUAAUUGUUUGUAUUAGUUCGAGAAGGGACAUGAGGAUCACCCAUGUAUUUU”, the “apparent Kd” value [1] is reported as 41.1 nM and the “apparent Kd” value [2] is reported as 103 nM.

With “AUCAGCUCGUCAGGAUAUACGUCACUACGUCAGCAGUGUGGUAAGAUCACAUGAGGAUCACCCAUGUAGAAGGGACGAGCUGAU” the “apparent Kd” value [1] was 21.4 nM and the “apparent Kd” value [2] was 201 nM.

In the case of “GUAGCAUAAUCAGGAUAUUCAGCGAAUAGAUAGACAUGAGGAUCACCCAUGUGGCGAAAGCCUAGGGAGAAGGGAUAAUGCUAC”, the “apparent Kd” value [3] is reported as 200 nM and the “apparent Kd” value [4] is reported as 35.8 nM.

With “UUAAAUCAUGUAGGAUAUGCAUGGCGAAGCUACGCAGAAGGACAUGAGGAUCACCCAUGUUAUAGCGUCUGAGAACAGAUGCAA” the “apparent Kd” value [1] was 82.8 nM and the “apparent Kd” value [2] was 264 nM.

With “CUAUACAUAUCAGGAUAUCAUCGAGUGGAUUAACACAGUGAUUACAUGAGGAUCACCCAUGUGCUUGAGAAGGGAUUACUAUUU” the “apparent Kd” value [1] was 14.6 nM and the “apparent Kd” value [2] was 12.9 nM.

In the case of “CUCUUGUAAGGAUAUGACUACAUAAAAAAAAAAAAAUGUAGUCAGAAGGUACAUGAGGAUCACCCAUGUACUAA”, the “apparent Kd” value [1] is reported as 20.9 nM and the “apparent Kd” value [2] is reported as 22.1 nM.

In the case of “AGCUACGUUUCGUAGCAGUGUCAUCGAGAAGGCCCUGACAUGAGGAUCACCCAUGUUGUUACAUGGGAGGAUAUCGAUGAUACG”, the “apparent Kd” value [3] is reported as 12.2 nM and the “apparent Kd” value [4] is reported as 4.68 nM.

With “AAUUAGGUCACAGGAUAUACUACUUCCAAUGCUGUAGAAGGGUGACACAUUCUUUGCUGACAUGAGGAUCACCCAUGUAACCAC” the “apparent Kd” value [3] was 231 nM and the “apparent Kd” value [4] was 41 nM.

For “GCCGAAGGAGGAUAUACACCCGGUGGCAAAACGCCGGCUCGACAUGAGGAUCACCCAUGUAGAAGGCCUGUGGU”, the “apparent Kd” value [1] was 16.4 nM and the “apparent Kd” value [2] was 18 nM.

For “UAGGAGCAAGGAUAUACGAGGAUAUGGUAGUUUGUAGAGUGACAUGAGGAUCACCCAUGUAGAAGGUGCGUGUG”, the “apparent Kd” value [1] was 123 nM and the “apparent Kd” value [2] was 99.7 nM.

With “CUUCAGUCACAGGAUAUGCUCAUCUAAUGAUGAGCAGAAGGGUGAACAUGAGGAUCACCCAUGUUUACGGUGGU” the “apparent Kd” value [1] was 621 nM and the “apparent Kd” value [2] was 487 nM.

For “AAUAUGAGCUGGUCUAAACUCAAAACAUGAGGAUCACCCAUGUAGGAUAUCAGCACGAUAAGUGCUGAGAAGGACAUCCAGCUC”, the “apparent Kd” value [1] was 16.7 nM and the “apparent Kd” value [2] was 20.5 nM.

With “GUAGCAUUCUGAGGAUAUUCAUACCGGUAACGGACAUGAGGAUCACCCAUGUGGCGAAAGCCUUGGGAGAAGGCAGUAUGCUAC” the “apparent Kd” value [3] was 171 nM and the “apparent Kd” value [4] was 10 nM.

In the case of “CAGUGCAAUGUAGGAUAUGCUCAGGAUAACUGAGCAGAAGGACAUGAGGAUCACCCAUGUAAAAUGAAAGAUAAUAAAGCACUG”, the “apparent Kd” value [1] is reported as 16.6 nM and the “apparent Kd” value [2] is reported as 49.9 nM.

For “CUGGUGUGAGGAUAUCAGGACACGUACGCGGGCAUGUCAAAUGAGAAGGCACAUGAGGAUCACCCAUGUGGGAC”, the “apparent Kd” value [1] was 29.7 nM and the “apparent Kd” value [2] was 41.6 nM.

In the case of “AUGCCGUGCAGAGCGCGACGGCGAACAUGAGGAUCACCCAUGUAGGAUAUACUACACAAAGUGUAGUAGAAGGACGUGCGGCAC”, the “apparent Kd” value [1] is reported as 20.9 nM and the “apparent Kd” value [2] is reported as 30.8 nM.

In the case of “CGAGCUGCUGUGAGGAUAUGCCUGUGGGUGCGUGGGUAGAAGGCACAUGAGGAUCACCCAUGUCCUGCAGCUCG”, the “apparent Kd” value [1] is reported as 856 nM and the “apparent Kd” value [2] is reported as 412 nM.

In the case of “AAUAACAAGCAGAAGGGUGAAACGAUAUAGUGCACAGGAUAUGCAAUAAUUCUAAACAUGAGGAUCACCCAUGUCUAGCAUAAA”, the “apparent Kd” value [3] is reported as 28.2 nM and the “apparent Kd” value [4] is reported as 9.84 nM.

With “AGUUUUGUACAUGAGGAUCACCCAUGUUAAUAUGUGGUAGUCAGAAGGCAUUGUUAGAGUUUUAAUGAGGAUAUGAAUAUUCUG” the “apparent Kd” value [3] was 38.3 nM and the “apparent Kd” value [4] was 25 nM.

In the case of “UUGGACGUCGUAGGAUAUGUAGGAUAUUCCUACAUGAGGAUCACCCAUGUUGACAUGGAAGAAAGACAGAAGGACGAUGUCCAU”, the “apparent Kd” value [3] is reported as 325 nM and the “apparent Kd” value [4] is reported as 8.48 nM.

With “CAACCAGUGAAGGAUAUCAUCGAGGCUCGGCAUUGAGAAGGUUACACAUGAGGAUCACCCAUGUGGUUUCGUUC” the “apparent Kd” value [1] was 14.5 nM and the “apparent Kd” value [2] was 14.7 nM.

In the case of “UGAUGUAAAGAGAAGGGCUACUGGUUGAAACCUGCGGCCUCUGGAACAUGAGGAUCACCCAUGUAGCAGGAUAUCUUUGCGUCA”, the “apparent Kd” value [1] is reported as 169 nM and the “apparent Kd” value [2] is reported as 31.4 nM.

With “AACAUGAGGAUCACCCAUGUCCCACCAGAAGGCUGGCGGCCACAGGAACGGCUGUGGCAAAUAACAGAGGAUAUGGUGAAUGCA” the “apparent Kd” value [3] was 80.8 nM and the “apparent Kd” value [4] was 16.1 nM.

In the case of “AUUAUUAAGUUAGGAUAUAGUAAAAUGAUUUAGUUAGAAGGAGCUCACAUGAGGAUCACCCAUGUAAGAGGAUCACCCAUGUAU”, the “apparent Kd” value [1] is reported as 23.8 nM and the “apparent Kd” value [2] is reported as 15.6 nM.

In the case of “AACAGUACAGGAUAUACAUGAGGAUCACCCAUGUGACAAUUAAGUGGCGUACCACAGAGUAGAAGGGUACUGGA”, the “apparent Kd” value [1] is reported as 35 nM and the “apparent Kd” value [2] is reported as 151 nM.

In the case of “AUUGCUCGAGAGAAGGGAACAUGAGGAUCACCCAUGUUACCUCACCUGGUGACGGAACUCCAAGUUCAGGAUAUCUCGAACGAU”, the “apparent Kd” value [1] is reported as 5.63 nM and the “apparent Kd” value [2] is reported as 8.13 nM.

For “UUGGACGUCGUAGGAUAUGUCGGAUAUUCCUACAUGAGGAUCACCCAUGUUGACAUGGAAGAAGGACAGAAGGACGAUGUCCAU”, the “apparent Kd” value [3] was 4.52 nM and the “apparent Kd” value [4] was 3.87 nM.

For “CAUAACUUUUCUCAUGUAAACAUGAGGAUCACCCAUGUAAUGAGAAGGAGGAGGAAGAGAGAAUCCUAGGAUAUCAGAAUUGUU”, the “apparent Kd” value [1] was 6.41 nM and the “apparent Kd” value [2] was 6.84 nM.

With “CCGUUACAUGAGGAUCACCCAUGUGAGGAUAUCGAUGUGACUGGCAGCGUGCGGGACUCGAGAAGGCACUUGGC” the “apparent Kd” value [1] was 74.6 nM and the “apparent Kd” value [2] was 58.5 nM.

In the case of “UUCAAUCACAUAGGAUAUAGAAUAAUAAUUUUUUACAUGAGGAUCACCCAUGUUUUAUUGGGUUUCUAGAAGGAUGAGUUAUUA”, the “apparent Kd” value [3] is reported as 524 nM and the “apparent Kd” value [4] is reported as 300 nM.

“UUGGUUGUCGUAGGAUAUGUAGGAUAUUCCUACAUGAGGAUCACCCAUGUUCGCAUGGAAGAAGGACAGAAGGACGAUGACCAU” was tested, and the “apparent Kd” value [3] was 1290 nM and the “apparent Kd” value [4] was 23.7 nM.

For “CUUUUGUGAGGAUAUCAGUAGUAAAAAAAUAAAAUUACUACUGAGAAGGCACAUGAGGAUCACCCAUGUUCCUU”, the “apparent Kd” value [1] was 26.8 nM and the “apparent Kd” value [2] was 31.6 nM.

With “UUAAUUUAAUGAUAUUAUGACAUUAGAAGGCUGUACAUGUUGAUACAUGAGGAUCACCCAUGUAUAGAGGAUAUAGACAAUUUU” the “apparent Kd” value [1] was 33.2 nM and the “apparent Kd” value [2] was 89 nM.
